The source made the active and inactive calls. The calls are words filed in the database; no cut-off is given here.
Key:
H9c2 [1] = experiment: Antioxidant activity against rat H9c2 cells assessed as reduction in doxorubicin-induced oxidative stress by measuring reduction in intracellular ROS level at 20 uM incubated for 24 hrs by DCFH-DA staining based fluorometric analysis
MCF7 = experiment: Antagonizing activity against doxorubicin-induced antitumor activity in human MCF7 cells assessed as cell viability at 20 uM incubated for 24 hrs in presence of doxorubicin by MTT assay; format: toxicity, cell-based; details: mcf7, 24 h
Outline: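 MCF-7 human breast cancer cells in DMEM with 10% FBS, 37 °C, 5% CO2. They were co-treated with compound (20 μM) plus DOX (1 μM) for 24 h. Viability was read by MTT: 1 h at 37 °C, formazan in DMSO, A540. Mean ± SD, n = 3.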

H9c2 [2] = experiment: Cardioprotective activity against doxorubicin-treated rat H9c2 cells assessed as decrease in Bax protein expression at 20 uM in presence of doxorubicin by immunoblot analysis; format: functional, cell-based
Outline: (§1)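 H9c2 cell lysates after DOX (1 μM) alone or with derivative (20 μM) were run on SDS-PAGE and transferred to PVDF. Blots were probed for pAkt, Akt, pERK1/2, ERK1/2, Bax and Bcl-2, with β-actin as loading control. Detection used HRP secondary (2 h) and ECL, with densitometric quantification. Mean ± SD, n = 3.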

[3] = molecular target: Mitogen-activated protein kinase 1 and 3 (ERK2 and ERK1) (Rattus norvegicus) (UniProt P63086+P21708); experiment: Inhibition of doxorubicin-induced ERK1/2 activation in rat H9c2 cells assessed as reduction in ERK1/2 phosphorylation at 20 uM in presence of doxorubicin by immunoblot analysis; format: cell-based
Mitogen-activated protein kinase 1 and 3 (ERK2 and ERK1) (Rattus norvegicus), sequence (P21708 whole entry, looked up): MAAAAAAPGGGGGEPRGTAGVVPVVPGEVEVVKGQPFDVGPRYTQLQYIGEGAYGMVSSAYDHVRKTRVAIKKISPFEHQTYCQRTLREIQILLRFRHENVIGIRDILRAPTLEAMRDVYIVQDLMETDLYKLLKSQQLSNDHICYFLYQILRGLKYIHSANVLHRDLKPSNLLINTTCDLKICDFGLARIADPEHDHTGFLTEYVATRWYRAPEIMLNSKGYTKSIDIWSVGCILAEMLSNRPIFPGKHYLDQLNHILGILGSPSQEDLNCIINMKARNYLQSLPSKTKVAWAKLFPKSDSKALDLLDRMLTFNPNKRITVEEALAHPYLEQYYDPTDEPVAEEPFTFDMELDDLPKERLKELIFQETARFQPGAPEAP
Mitogen-activated protein kinase 1 and 3 (ERK2 and ERK1) (Rattus norvegicus), sequence (P63086 whole entry, looked up): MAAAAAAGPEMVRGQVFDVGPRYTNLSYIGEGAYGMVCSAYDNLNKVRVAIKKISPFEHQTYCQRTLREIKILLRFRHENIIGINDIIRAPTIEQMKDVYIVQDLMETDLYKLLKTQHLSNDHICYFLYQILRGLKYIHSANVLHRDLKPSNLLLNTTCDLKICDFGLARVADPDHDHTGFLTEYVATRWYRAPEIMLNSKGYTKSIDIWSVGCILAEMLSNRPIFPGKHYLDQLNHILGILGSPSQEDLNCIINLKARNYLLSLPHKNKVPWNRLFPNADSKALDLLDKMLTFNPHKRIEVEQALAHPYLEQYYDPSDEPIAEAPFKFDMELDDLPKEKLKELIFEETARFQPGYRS
Outline: as §1

H9c2 [4] = experiment: Induction of oxidative stress in rat H9c2 cells assessed as increase in intracellular ROS level at 20 uM incubated for 24 hrs by DCFH-DA staining based fluorometric analysis; format: toxicity, cell-based; details: h9c2, 24 h
Outline: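 Intracellular ROS in H9c2 cells. Cells were treated with compound (20 μM) alone or with DOX (1 μM) over 24 h, with NAC (1 mM) as ROS inhibitor. They were then loaded with 10 μM DCFH-DA for 30 min at 37 °C in the dark. Fluorescence was read at 485/550 nm. Mean ± SD, n = 3.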

H9c2 [5] = experiment: Cardioprotective activity against doxorubicin-treated rat H9c2 cells assessed as increase in Bcl2 protein expression at 20 uM in presence of doxorubicin by immunoblot analysis; format: functional, cell-based
Outline: as §1

H9c2 [6] = experiment: Activation of Akt in rat H9c2 cells assessed as increase in Akt phosphorylation at 20 uM in presence of doxorubicin by immunoblot analysis; format: cell-based; details: filed as activator
Outline: as §1

H9c2 [7] = experiment: Cardioprotective activity against rat H9c2 cells assessed as reduction in doxorubicin-induced cardiotoxicity by measuring cell viability at 20 uM incubated for 24 hrs in presence of doxorubicin by MTT assay; format: functional
Outline: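 H9c2 rat cardiomyocytes in DMEM with 10% FBS, seeded for 24 h, then co-treated with compound (20 μM) and DOX (1 μM) for 24 h. MTT added for 1 h at 37 °C, formazan dissolved in DMSO, absorbance read at 540 nm. DOX alone served as positive control. Mean ± SD, n = 3.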

[8] = Cytotoxicity against mouse J774.A1 cells assessed as cell viability at 10 uM incubated for 24 hrs by MTT assay (reference value: 100%); format: toxicity, cell-based; details: read-out: Activity
Outline: (§2)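 J774A.1 murine macrophages or H9c2 rat cardiomyocytes, grown in DMEM with 10% FBS and 1% pen/strep, were seeded for 24 h and then incubated with compound alone for 24 h. MTT reagent was added for 1 h at 37 °C, formazan dissolved in DMSO, absorbance at 540 nm. Results relative to untreated cells, mean ± SD, n = 3.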

[9] = Cytotoxicity against rat H9c2 cells assessed as cell viability at 10 uM incubated for 24 hrs by MTT assay (reference value: 100%); format: toxicity, cell-based; details: read-out: Activity
Outline: as §2

[10] = Cytotoxicity against rat H9c2 cells assessed as cell viability at 20 uM incubated for 24 hrs by MTT assay (reference value: 100%); format: toxicity, cell-based; details: read-out: Activity
Outline: as §2

[11] = Cytotoxicity against mouse J774.A1 cells assessed as cell viability at 20 uM incubated for 24 hrs by MTT assay (reference value: 100%); format: toxicity, cell-based; details: read-out: Activity
Outline: as §2

H9c2 [12] = experiment: Antioxidant activity against rat H9c2 cells assessed as reduction in doxorubicin-induced oxidative stress by measuring reduction in intracellular ROS level at 1 mM incubated for 24 hrs by DCFH-DA staining based fluorometric analysis

With `CCCCCCCCCCCC1=C(O)C(=O)c2c(nc3ccccc3c2-c2ccc([N+](=O)[O-])cc2)C1=O` the Activity (H9c2 [1]) was “Active”, the Activity (MCF7) was “Non-Toxic” and the Activity (H9c2 [2]) was “Active”. The inhibition [3] was “Active”, the Activity (H9c2 [4]) was “Non-Toxic” and the Activity (H9c2 [5]) was “Active”. For the same compound, the Activity (H9c2 [6]) was “Active”.

In the case of `CCCCCCCCCCCC1=C(O)C(=O)c2c(nc3ccccc3c2-c2ccc(F)cc2)C1=O`, the Activity (MCF7) is reported as “Toxic” and the Activity (H9c2 [7]) is reported as 81.4%.

For `CCCCCCCCCCCC1=C(O)C(=O)c2c(nc3ccc(OC)cc3c2-c2ccc([N+](=O)[O-])cc2)C1=O`, the Activity (H9c2 [1]) was “Active”, the viability at 24 h, 10 µM [8] was 81.9% and the viability at 24 h, 10 µM [9] was 99.2%. The viability at 24 h, 20 µM [10] was 94.4%, the Activity (MCF7) was “Non-Toxic” and the Activity (H9c2 [2]) was “Active”. For the same compound, the inhibition [3] was “Active”, the Activity (H9c2 [7]) was 84.3% and the Activity (H9c2 [4]) was “Non-Toxic”. The Activity (H9c2 [5]) was “Active”, the Activity (H9c2 [6]) was “Active” and the viability at 24 h, 20 µM [11] was 76.3%.

With `CCCCCCCCCCCC1=C(O)C(=O)c2c(nc3ccccc3c2-c2ccc(Br)cc2)C1=O` the Activity (H9c2 [1]) was “Active”, the Activity (MCF7) was “Non-Toxic” and the Activity (H9c2 [2]) was “Active”. The inhibition [3] was “Active”, the Activity (H9c2 [7]) was 83.4% and the Activity (H9c2 [4]) was “Non-Toxic”. For the same compound, the Activity (H9c2 [5]) was “Active” and the Activity (H9c2 [6]) was “Active”.

With `CC(=O)N[C@@H](CS)C(=O)O` the Activity (H9c2 [12]) was “Active”.

With `CCCCCCCCCCCC1=C(O)C(=O)C2=C(Nc3ccccc3C2c2ccc(C)c(C)c2)C1=O` (stereo not given) the Activity (H9c2 [1]) was “Active”, the Activity (MCF7) was “Non-Toxic” and the Activity (H9c2 [2]) was “Active”. The inhibition [3] was “Active”, the Activity (H9c2 [4]) was “Non-Toxic” and the Activity (H9c2 [5]) was “Active”. The Activity (H9c2 [6]) was “Active”.

With `CCCCCCCCCCCC1=C(O)C(=O)c2c(nc3ccc(Br)cc3c2-c2ccc([N+](=O)[O-])cc2)C1=O` the Activity (H9c2 [1]) was “Active”, the Activity (MCF7) was “Non-Toxic” and the Activity (H9c2 [2]) was “Active”. The inhibition [3] was “Active”, the Activity (H9c2 [7]) was 91.2% and the Activity (H9c2 [4]) was “Non-Toxic”. For the same compound, the Activity (H9c2 [5]) was “Active” and the Activity (H9c2 [6]) was “Active”.

— ChEMBL document CHEMBL5233289, “Synthesis of Quinoline and Dihydroquinoline Embelin Derivatives as Cardioprotective Agents” (J Nat Prod, 2023)
